Test results as given in ChEMBL document CHEMBL1152649, “Synthesis, cytotoxicity and human telomerase inhibition activities of a series of 1,2-heteroannelated anthraquinones and anthra[1,2-d]imidazole-6,11-dione homologues” (2009).
Calls of active or inactive are those of the source. No cut-off for these calls is given here.

Assays:
[1] = Antiproliferative activity against human Hs 578T cells assessed as cell growth at 10 uM; type: functional; settings: read-out: Activity
Procedure, shortened: (§1)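 NCI 60 cell line panel, single-dose screen (10^-5 M) run by the developmental therapeutics program protocol. Results are given as growth percent of treated cells relative to untreated control cells for each line.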

HOP-92 = assay: Antiproliferative activity against human HOP92 cells assessed as cell growth at 10 uM; type: functional; settings: read-out: Activity; procedure, shortened: as §1
[2] = Cytotoxicity against human H1299 cells at 1 uM after 48 hrs by MTT assay; type: functional; settings: NCI-H1299, 48 h
Procedure, shortened: (§2)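 H1299 non-small cell lung cancer cells were grown in RPMI 1640 with 10% FBS, penicillin and streptomycin at 37 °C under 5% CO2. About 2 × 10³ cells per well were seeded and left 24 h. Compounds were dissolved fresh in DMSO, diluted into complete medium and applied for 48 h. MTT was then added for 4 h at 37 °C, followed by lysis buffer (20% SDS, 50% DMF) for 16 h, and absorbance was read at 550 nm.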

TK-10 = assay: Antiproliferative activity against human TK10 cells assessed as cell growth at 10 uM; type: functional; settings: read-out: Activity
Procedure, shortened: (§3)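 NCI 60 cell line panel, single dose (10^-5 M), run per the Developmental Therapeutics Program protocol (one dose mean graph). Each result is the growth percentage of treated cells relative to untreated control cells.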

K562 = assay: Antiproliferative activity against human K562 cells assessed as cell growth at 10 uM; type: functional; settings: read-out: Activity; procedure, shortened: as §1
MDA-MB-231 = assay: Antiproliferative activity against human MDA-MB-231 cells assessed as cell growth at 10 uM; type: functional; settings: read-out: Activity; procedure, shortened: as §1
[3] = target: Telomerase reverse transcriptase (Homo sapiens) (UniProt O14746); assay: Inhibition of TERT in human H1299 cells assessed as residual transcriptional activity at 100 uM after 24 hrs by SEAP reporter gene assay; values are per cent of control
OVCAR-4 = assay: Antiproliferative activity against human OVCAR4 cells assessed as cell growth at 10 uM; type: functional; settings: read-out: Activity; procedure, shortened: as §1
SK-MEL-28 = assay: Antiproliferative activity against human SK-MEL-28 cells assessed as cell growth at 10 uM; type: functional; settings: read-out: Activity; procedure, shortened: as §1
SNB-75 = assay: Antiproliferative activity against human SNB75 cells assessed as cell growth at 10 uM; type: functional; settings: read-out: Activity; procedure, shortened: as §3
EKVX = assay: Antiproliferative activity against human EKVX cells assessed as cell growth at 10 uM; type: functional; settings: read-out: Activity; procedure, shortened: as §1
[4] = target: Telomerase reverse transcriptase (Homo sapiens) (UniProt O14746); assay: Inhibition of TERT in human H1299 cells assessed as residual transcriptional activity at 1 uM after 24 hrs by SEAP reporter gene assay; values are per cent of control
NCI/ADR-RES = assay: Antiproliferative activity against human NCI/ADR-RES cells assessed as cell growth at 10 uM; type: functional; settings: read-out: Activity; procedure, shortened: as §1
MOLT-4 = assay: Antiproliferative activity against human MOLT4 cells assessed as cell growth at 10 uM; type: functional; settings: read-out: Activity; procedure, shortened: as §1
COLO 205 = assay: Antiproliferative activity against human COLO205 cells assessed as cell growth at 10 uM; type: functional; settings: read-out: Activity; procedure, shortened: as §1
HOP-62 = assay: Antiproliferative activity against human HOP62 cells assessed as cell growth at 10 uM; type: functional; settings: read-out: Activity; procedure, shortened: as §1
M14 = assay: Antiproliferative activity against human M14 cells assessed as cell growth at 10 uM; type: functional; settings: read-out: Activity; procedure, shortened: as §1
OVCAR-5 = assay: Antiproliferative activity against human OVCAR5 cells assessed as cell growth at 10 uM; type: functional; settings: read-out: Activity; procedure, shortened: as §1
KM12 = assay: Antiproliferative activity against human KM12 cells assessed as cell growth at 10 uM; type: functional; settings: read-out: Activity; procedure, shortened: as §1
HCT-15 = assay: Antiproliferative activity against human HCT15 cells assessed as cell growth at 10 uM; type: functional; settings: read-out: Activity; procedure, shortened: as §1
[5] = target: Telomerase reverse transcriptase (Homo sapiens) (UniProt O14746); assay: Inhibition of telomerase in human H1299 cells up to 100 uM by TRAP assay; type: cell-based
Procedure, shortened: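 PCR-based telomeric repeat amplification protocol (TRAP). The telomerase source was total lysate of H1299 lung cancer cells, with protein measured against BSA standards. Controls were extract without inhibitor and RNase A-treated extract.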

786-0 = assay: Antiproliferative activity against human 786-0 cells assessed as cell growth at 10 uM; type: functional; settings: read-out: Activity; procedure, shortened: as §1
UACC-62 = assay: Antiproliferative activity against human UACC62 cells assessed as cell growth at 10 uM; type: functional; settings: read-out: Activity; procedure, shortened: as §3
OVCAR-3 = assay: Antiproliferative activity against human OVCAR-3 cells assessed as cell growth at 10 uM; type: functional; settings: read-out: Activity; procedure, shortened: as §1
NCI-H460 = assay: Antiproliferative activity against human NCI-H460 cells assessed as cell growth at 10 uM; type: functional; settings: read-out: Activity; procedure, shortened: as §1
SF-295 = assay: Antiproliferative activity against human SF295 cells assessed as cell growth at 10 uM; type: functional; settings: read-out: Activity; procedure, shortened: as §1
MCF7 = assay: Antiproliferative activity against human MCF7 cells assessed as cell growth at 10 uM; type: functional; settings: read-out: Activity; procedure, shortened: as §1
PC-3 = assay: Antiproliferative activity against human PC3 cells assessed as cell growth at 10 uM; type: functional; settings: read-out: Activity; procedure, shortened: as §1
SNB-19 = assay: Antiproliferative activity against human SNB19 cells assessed as cell growth at 10 uM; type: functional; settings: read-out: Activity; procedure, shortened: as §1
U-251 = assay: Antiproliferative activity against human U251 cells assessed as cell growth at 10 uM; type: functional; settings: read-out: Activity; procedure, shortened: as §3
HT-29 = assay: Antiproliferative activity against human HT-29 cells assessed as cell growth at 10 uM; type: functional; settings: read-out: Activity; procedure, shortened: as §1
SW-620 = assay: Antiproliferative activity against human SW620 cells assessed as cell growth at 10 uM; type: functional; settings: read-out: Activity; procedure, shortened: as §3
HCC 2998 = assay: Antiproliferative activity against human HCC2998 cells assessed as cell growth at 10 uM; type: functional; settings: read-out: Activity; procedure, shortened: as §1
UO-31 = assay: Antiproliferative activity against human UO31 cells assessed as cell growth at 10 uM; type: functional; settings: read-out: Activity; procedure, shortened: as §3
CCRF-CEM = assay: Antiproliferative activity against human CCRF-CEM cells assessed as cell growth at 10 uM; type: functional; settings: read-out: Activity; procedure, shortened: as §1
[6] = Cytotoxicity against human H1299 cells at 10 uM after 48 hrs by MTT assay; type: functional; settings: NCI-H1299, 48 h; procedure, shortened: as §2
SK-OV-3 = assay: Antiproliferative activity against human SKOV3 cells assessed as cell growth at 10 uM; type: functional; settings: read-out: Activity; procedure, shortened: as §1
NCI-H23 = assay: Antiproliferative activity against human NCI-H23 cells assessed as cell growth at 10 uM; type: functional; settings: read-out: Activity; procedure, shortened: as §1
[7] = target: Telomerase reverse transcriptase (Homo sapiens) (UniProt O14746); assay: Inhibition of TERT in human H1299 cells assessed as residual transcriptional activity at 10 uM after 24 hrs by SEAP reporter gene assay; values are per cent of control
SF-539 = assay: Antiproliferative activity against human SF539 cells assessed as cell growth at 10 uM; type: functional; settings: read-out: Activity; procedure, shortened: as §1
SK-MEL-2 = assay: Antiproliferative activity against human SK-MEL-2 cells assessed as cell growth at 10 uM; type: functional; settings: read-out: Activity; procedure, shortened: as §1
NCI-H226 = assay: Antiproliferative activity against human NCI-H226 cells assessed as cell growth at 10 uM; type: functional; settings: read-out: Activity; procedure, shortened: as §1
NCI-H322M = assay: Antiproliferative activity against human NCI-H322M cells assessed as cell growth at 10 uM; type: functional; settings: read-out: Activity; procedure, shortened: as §1
DU-145 = assay: Antiproliferative activity against human DU145 cells assessed as cell growth at 10 uM; type: functional; settings: read-out: Activity; procedure, shortened: as §1
MDA-MB-435 = assay: Antiproliferative activity against human MDA-MB-435 cells assessed as cell growth at 10 uM; type: functional; settings: read-out: Activity; procedure, shortened: as §1

Telomerase reverse transcriptase (Homo sapiens), sequence (O14746 whole entry): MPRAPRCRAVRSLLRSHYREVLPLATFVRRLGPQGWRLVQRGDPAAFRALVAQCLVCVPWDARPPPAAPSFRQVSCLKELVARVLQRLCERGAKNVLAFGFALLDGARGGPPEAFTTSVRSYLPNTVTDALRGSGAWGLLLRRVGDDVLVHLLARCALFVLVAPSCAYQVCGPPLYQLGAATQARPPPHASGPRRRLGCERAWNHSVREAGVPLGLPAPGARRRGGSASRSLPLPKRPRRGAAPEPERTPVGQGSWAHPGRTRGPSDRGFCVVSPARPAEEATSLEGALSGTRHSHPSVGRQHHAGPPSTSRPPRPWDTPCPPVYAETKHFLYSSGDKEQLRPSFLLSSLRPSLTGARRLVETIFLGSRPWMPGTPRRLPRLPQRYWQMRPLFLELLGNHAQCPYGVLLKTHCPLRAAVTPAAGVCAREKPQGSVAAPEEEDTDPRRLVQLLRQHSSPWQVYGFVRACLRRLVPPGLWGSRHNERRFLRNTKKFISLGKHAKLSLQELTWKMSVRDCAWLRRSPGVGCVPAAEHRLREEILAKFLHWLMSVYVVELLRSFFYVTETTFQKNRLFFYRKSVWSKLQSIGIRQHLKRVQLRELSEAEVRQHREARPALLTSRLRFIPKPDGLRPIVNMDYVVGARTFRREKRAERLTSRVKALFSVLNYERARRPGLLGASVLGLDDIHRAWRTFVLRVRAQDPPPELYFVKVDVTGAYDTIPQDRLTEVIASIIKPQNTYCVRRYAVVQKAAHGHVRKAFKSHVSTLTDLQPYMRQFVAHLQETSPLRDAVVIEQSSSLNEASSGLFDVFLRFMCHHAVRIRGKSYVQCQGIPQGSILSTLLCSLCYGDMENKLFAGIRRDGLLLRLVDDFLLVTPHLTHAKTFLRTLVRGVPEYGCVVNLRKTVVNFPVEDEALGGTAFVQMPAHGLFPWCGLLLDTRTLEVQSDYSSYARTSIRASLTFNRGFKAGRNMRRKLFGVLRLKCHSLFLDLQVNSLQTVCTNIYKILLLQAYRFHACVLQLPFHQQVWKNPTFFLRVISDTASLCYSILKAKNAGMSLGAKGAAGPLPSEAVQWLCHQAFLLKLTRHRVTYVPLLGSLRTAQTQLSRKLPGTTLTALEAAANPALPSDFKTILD

CCc1nc2ccc3c(c2[nH]1)C(=O)c1ccccc1C3=O
growth at 10 µM [1]: -18.6% | growth at 10 µM (HOP-92): 41.4% | viability at 1 µM [2]: 88% | growth at 10 µM (TK-10): 33.8% | growth at 10 µM (K562): 64.4% | growth at 10 µM (MDA-MB-231): 78% | residual activity [3]: 25% | growth at 10 µM (OVCAR-4): 48.8% | growth at 10 µM (SK-MEL-28): 86.8% | growth at 10 µM (SNB-75): 55.1% | growth at 10 µM (EKVX): 52.3% | residual activity [4]: 70% | growth at 10 µM (NCI/ADR-RES): 74.4% | growth at 10 µM (MOLT-4): 64.2% | growth at 10 µM (COLO 205): 69.7% | growth at 10 µM (HOP-62): 97.7% | growth at 10 µM (M14): 60.1% | growth at 10 µM (OVCAR-5): 102% | growth at 10 µM (KM12): 72.9% | growth at 10 µM (HCT-15): 42.2% | inhibition [5]: inactive | growth at 10 µM (786-0): 76.6% | growth at 10 µM (UACC-62): 51.4% | growth at 10 µM (OVCAR-3): 78.2% | growth at 10 µM (NCI-H460): 59.8% | growth at 10 µM (SF-295): 75.8% | growth at 10 µM (MCF7): 69.8% | growth at 10 µM (PC-3): 48.5% | growth at 10 µM (SNB-19): 74.9% | growth at 10 µM (U-251): 60.1% | growth at 10 µM (HT-29): 64.5% | growth at 10 µM (SW-620): 73.1% | growth at 10 µM (HCC 2998): 67.7% | growth at 10 µM (UO-31): 23.9% | growth at 10 µM (CCRF-CEM): 45.4% | viability at 10 µM [6]: 82% | growth at 10 µM (SK-OV-3): 25.8% | growth at 10 µM (NCI-H23): 71.4% | residual activity [7]: 59% | growth at 10 µM (SF-539): 83.2% | growth at 10 µM (SK-MEL-2): 40.1% | growth at 10 µM (NCI-H226): 75.9% | growth at 10 µM (NCI-H322M): 31.4% | growth at 10 µM (DU-145): 61.6% | growth at 10 µM (MDA-MB-435): 84.4%

CN(C)c1ccc(-c2nc3ccc4c(c3[nH]2)C(=O)c2ccccc2C4=O)cc1
growth at 10 µM [1]: 109% | growth at 10 µM (HOP-92): 89.9% | viability at 1 µM [2]: 88% | growth at 10 µM (TK-10): 116% | growth at 10 µM (K562): 96.1% | growth at 10 µM (MDA-MB-231): 94.4% | residual activity [3]: 21% | growth at 10 µM (OVCAR-4): 98.3% | growth at 10 µM (SK-MEL-28): 96.8% | growth at 10 µM (SNB-75): 93.1% | growth at 10 µM (EKVX): 91.9% | residual activity [4]: 92% | growth at 10 µM (NCI/ADR-RES): 108% | growth at 10 µM (MOLT-4): 101% | growth at 10 µM (COLO 205): 208% | growth at 10 µM (HOP-62): 102% | growth at 10 µM (M14): 113% | growth at 10 µM (OVCAR-5): 117% | growth at 10 µM (KM12): 98% | growth at 10 µM (HCT-15): 107% | inhibition [5]: inactive | growth at 10 µM (786-0): 109% | growth at 10 µM (UACC-62): 85.8% | growth at 10 µM (OVCAR-3): 111% | growth at 10 µM (NCI-H460): 101% | growth at 10 µM (SF-295): 159% | growth at 10 µM (MCF7): 67.4% | growth at 10 µM (PC-3): 82.4% | growth at 10 µM (SNB-19): 127% | growth at 10 µM (U-251): 102% | growth at 10 µM (HT-29): 105% | growth at 10 µM (SW-620): 103% | growth at 10 µM (HCC 2998): 109% | growth at 10 µM (UO-31): 75.5% | growth at 10 µM (CCRF-CEM): 63.9% | viability at 10 µM [6]: 62% | growth at 10 µM (SK-OV-3): 202% | growth at 10 µM (NCI-H23): 93.8% | residual activity [7]: 73% | growth at 10 µM (SF-539): 111% | growth at 10 µM (SK-MEL-2): 73.2% | growth at 10 µM (NCI-H226): 89.3% | growth at 10 µM (NCI-H322M): 94.8% | growth at 10 µM (DU-145): 99.9% | growth at 10 µM (MDA-MB-435): 106%
